# Reference: ChEMBL document CHEMBL1124204, “Thiophene systems. 9. Thienopyrimidinedione derivatives as potential antihypertensive agents” (1988)
# Assays:
# Rattus norvegicus [1] = assay: Evaluated for blood pressure lowering activity in spontaneously hypertensive rats (maximum change of systolic blood pressure (SBP)) at a dose of 10 mg/kg; assay type: functional, Artery
# How it was run: (§1)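 Adult male SHR, conscious, restrained in a chamber at 32 °C. SBP measured indirectly by tail cuff with a pneumatic pulse transducer. After baseline, groups of 4–6 received a single oral gavage dose or vehicle (0.5% methylcellulose). SBP was read at 0.5, 1, 2, 3 and 4 h, and the maximum SBP change ± SEM was reported against the vehicle effect.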
# Rattus norvegicus [2] = assay: Time to peak fall in systolic blood pressure in spontaneously hypertensive rats after oral administration of 10 mg/kg of the compound
# Rattus norvegicus [3] = assay: Evaluated for blood pressure lowering activity in the conscious spontaneously hypertensive rats (SHR) (time to peak (h)) at a dose of 10 mg/kg; assay type: functional
# How it was run: (§2)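 Conscious adult male SHR in restrainers at 32 °C, with tail-cuff and pulse-transducer SBP recording. Groups of 4–6 got a single gavage dose in 0.5% methylcellulose or vehicle alone. SBP was sampled at 0.5, 1, 2, 3 and 4 h post-dose, and the time (h) at which the peak SBP change occurred was recorded.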
# Rattus norvegicus [4] = assay: Evaluated for blood pressure lowering activity in the conscious spontaneously hypertensive rats (SHR) (time to peak (h)) at a dose of 2.5 mg/kg; assay type: functional; how it was run: as §2
# Rattus norvegicus [5] = assay: Evaluated for blood pressure lowering activity in spontaneously hypertensive rats (maximum change of systolic blood pressure (SBP)) at a dose of 2.5 mg/kg; assay type: functional, Artery; how it was run: as §1
# Rattus norvegicus [6] = assay: Evaluated for blood pressure lowering activity in the conscious spontaneously hypertensive rats (SHR) (time to peak (h)) at a dose of 5 mg/kg; assay type: functional; how it was run: as §2
# Rattus norvegicus [7] = assay: Evaluated for blood pressure lowering activity in spontaneously hypertensive rats (maximum change of systolic blood pressure (SBP)) at a dose of 5 mg/kg; assay type: functional, Artery; how it was run: as §1
# Rattus norvegicus [8] = assay: Time to reach peak blood pressure lowering effect in spontaneously hypertensive rats after oral administration of 2.5 mg/kg of the compound
# Rattus norvegicus [9] = assay: Evaluated for blood pressure lowering activity in spontaneously hypertensive rats (maximum change of systolic blood pressure (SBP)) at a dose of 1.25 mg/kg; assay type: functional, Artery; how it was run: as §1
# Rattus norvegicus [10] = assay: Time to peak fall in systolic blood pressure in spontaneously hypertensive rats after oral administration of 1.25 mg/kg of the compound
# Canis familiaris = assay: Intravenous dose required to produce a 20-fold rightward shift in the phenylephrine dose-response curve in the dog; assay type: functional, Canis lupus familiaris
# How it was run: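 Mongrel dogs, anesthetized and bilaterally vagotomized. Mean arterial pressure was recorded via carotid cannula, and drug was given iv through the jugular vein. Phenylephrine dose–response curves were run before and after antagonist. The iv dose (μg/kg) producing a 20-fold rightward shift (DR20) was calculated; n = animals tested.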
# Rattus norvegicus [11] = assay: Intravenous dose required to produce a 50% inhibition of the phenylephrine pressor response in the spontaneously hypertensive rats; assay type: functional
# How it was run: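 Adult male SHR, anesthetized and bilaterally vagotomized. A carotid artery was cannulated for mean arterial pressure and a jugular vein for iv dosing. Phenylephrine pressor responses were measured before and after antagonist. The iv dose (μg/kg) giving 50% inhibition of the pressor response (ED50) was reported with fiducial limits.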
# Rattus norvegicus [12] = species on record: Rattus norvegicus; assay: Peroral dose required to produce a 50 mmHg drop in systolic blood pressure (SBP) in the spontaneously hypertensive rats; assay type: functional; details: Artery, po
# How it was run: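 Adult male SHR, conscious, tail-cuff indirect SBP at 32 °C. Groups of 4–6 were given single oral gavage doses of 0.5–20 mg/kg in 0.5% methylcellulose, with SBP followed over 4 h. The dose giving a 50 mmHg SBP fall (ED50SBP, mg/kg po) was calculated by regression analysis with 95% fiducial limits; n = animals tested.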
# Rattus norvegicus [13] = assay: Evaluated for blood pressure lowering activity in spontaneously hypertensive rats (maximum change of systolic blood pressure (SBP)) at a dose of 20 mg/kg; assay type: functional, Artery; how it was run: as §1
# Rattus norvegicus [14] = assay: Time to reach peak blood pressure lowering effect in spontaneously hypertensive rats after oral administration of 20 mg/kg of the compound
structure (smiles),measurement,setting,value
CCOC(=O)CCCn1c(=O)n(CCN2CCN(c3ccccc3OC)CC2)c(=O)c2cscc21,Delta SBP,Rattus norvegicus [1],-87 mmHg
same,Time,Rattus norvegicus [2],0.5 h
COc1ccccc1N1CCN(CCCn2c(=O)[nH]c3sccc3c2=O)CC1,Time,Rattus norvegicus [3],0.5 h
same,Delta SBP,Rattus norvegicus [1],-68 mmHg
Cc1ccccc1N1CCN(CCn2c(=O)[nH]c3sccc3c2=O)CC1,Delta SBP,Rattus norvegicus [1],-70 mmHg
same,Time,Rattus norvegicus [2],0.5 h
COc1ccccc1N1CCN(CCCn2c(=O)[nH]c3cscc3c2=O)CC1,Delta SBP,Rattus norvegicus [1],-38 mmHg
same,Time,Rattus norvegicus [2],1 h
COc1ccccc1N1CCN(CCCn2c(=O)[nH]c3ccsc3c2=O)CC1,Delta SBP,Rattus norvegicus [1],-43 mmHg
same,Time,Rattus norvegicus [2],0.5 h
COc1ccccc1N1CCN(CCn2c(=O)c3cscc3n(C(C)=O)c2=O)CC1,Time,Rattus norvegicus [4],0.5 h
same,Delta SBP,Rattus norvegicus [5],-44 mmHg
COc1ccc(N2CCN(CCn3c(=O)[nH]c4sccc4c3=O)CC2)cc1,Delta SBP,Rattus norvegicus [1],-40 mmHg
same,Time,Rattus norvegicus [2],0.5 h
COc1ccc(C(=O)n2c(=O)n(CCN3CCN(c4ccccc4OC)CC3)c(=O)c3cscc32)cc1,Time,Rattus norvegicus [4],2 h
same,Delta SBP,Rattus norvegicus [5],-59 mmHg
COc1ccccc1N1CCN(CCn2c(=O)c3cscc3n(C(=O)c3ccc(Cl)cc3)c2=O)CC1,Time,Rattus norvegicus [6],1 h
same,Delta SBP,Rattus norvegicus [7],-14 mmHg
Cl.O=c1[nH]c2cscc2c(=O)n1CCN1CCN(c2ccccc2)CC1,Delta SBP,Rattus norvegicus [1],-76 mmHg
same,Time,Rattus norvegicus [2],0.5 h
CCOC(=O)CCCCn1c(=O)n(CCN2CCN(c3ccccc3OC)CC2)c(=O)c2sccc21,Delta SBP,Rattus norvegicus [5],-30 mmHg
same,Time,Rattus norvegicus [8],0.5 h
COc1ccccc1N1CCN(CCn2c(=O)[nH]c3c(Cl)scc3c2=O)CC1,Delta SBP,Rattus norvegicus [5],-75 mmHg
same,Time,Rattus norvegicus [8],0.5 h
COc1ccccc1N1CCN(CCn2c(=O)[nH]c3scc(C)c3c2=O)CC1.Cl.O,Delta SBP,Rattus norvegicus [1],-56 mmHg
same,Time,Rattus norvegicus [2],0.5 h
COc1ccccc1N1CCN(CCn2c(=O)[nH]c3csc(C)c3c2=O)CC1.Cl,Delta SBP,Rattus norvegicus [9],-66 mmHg
same,Time,Rattus norvegicus [10],1 h
COc1ccccc1N1CCN(CCn2c(=O)c3sccc3n(C(=O)C(C)(C)C)c2=O)CC1,Time,Rattus norvegicus [4],0.5 h
same,Delta SBP,Rattus norvegicus [5],-62 mmHg
COC(=O)CCn1c(=O)n(CCN2CCN(c3ccccc3OC)CC2)c(=O)c2cscc21,Delta SBP,Rattus norvegicus [1],-55 mmHg
same,Time,Rattus norvegicus [2],1 h
COc1cccc(N2CCN(CCn3c(=O)[nH]c4ccsc4c3=O)CC2)c1,Delta SBP,Rattus norvegicus [5],-28 mmHg
same,Time,Rattus norvegicus [8],1 h
COc1ccccc1N1CCN(CCn2c(=O)[nH]c3ccsc3c2=O)CC1,DR20,Canis familiaris,4 µg/kg
same,ED50,Rattus norvegicus [11],0.0021 mg/kg
same,ED50,Rattus norvegicus [12],0.19 mg/kg
same,Delta SBP,Rattus norvegicus [9],-74 mmHg
same,Time,Rattus norvegicus [10],0.5 h
CCCCn1c(=O)n(CCN2CCN(c3ccccc3OC)CC2)c(=O)c2sccc21,Delta SBP,Rattus norvegicus [9],-28 mmHg
same,Time,Rattus norvegicus [10],0.5 h
Cl.O=c1[nH]c2cscc2c(=O)n1CCN1CCN(c2ccc(F)cc2)CC1,Delta SBP,Rattus norvegicus [1],-68 mmHg
same,Time,Rattus norvegicus [2],0.5 h
Cc1ccccc1N1CCN(CCn2c(=O)[nH]c3cscc3c2=O)CC1,Delta SBP,Rattus norvegicus [9],-36 mmHg
same,Time,Rattus norvegicus [10],0.5 h
CCOc1ccccc1N1CCN(CCn2c(=O)[nH]c3cscc3c2=O)CC1.Cl,Delta SBP,Rattus norvegicus [5],-79 mmHg
same,Time,Rattus norvegicus [8],2 h
COc1ccccc1N1CCN(CCn2c(=O)c3cscc3n(C(=O)c3ccccc3)c2=O)CC1,Time,Rattus norvegicus [6],1 h
same,Delta SBP,Rattus norvegicus [7],-68 mmHg
COc1cccc(N2CCN(CCn3c(=O)[nH]c4cscc4c3=O)CC2)c1,Delta SBP,Rattus norvegicus [13],-52 mmHg
same,Time,Rattus norvegicus [14],0.5 h
COc1ccccc1N1CCN(CCn2c(=O)[nH]c3sc(Cl)cc3c2=O)CC1,Delta SBP,Rattus norvegicus [9],-25 mmHg
same,Time,Rattus norvegicus [10],0.5 h
C#CCn1c(=O)n(CCN2CCN(c3ccccc3OC)CC2)c(=O)c2cscc21,Time,Rattus norvegicus [3],1 h
same,Delta SBP,Rattus norvegicus [1],-52 mmHg
C=CCn1c(=O)n(CCN2CCN(c3ccccc3OC)CC2)c(=O)c2cscc21,Delta SBP,Rattus norvegicus [1],-50 mmHg
same,Time,Rattus norvegicus [2],1 h
O=c1[nH]c2ccsc2c(=O)n1CCN1CCN(c2ccccc2Cl)CC1,Delta SBP,Rattus norvegicus [9],-30 mmHg
same,Time,Rattus norvegicus [10],0.5 h
CCCCCC(=O)n1c(=O)n(CCN2CCN(c3ccccc3OC)CC2)c(=O)c2cscc21,Time,Rattus norvegicus [6],0.5 h
same,Delta SBP,Rattus norvegicus [7],-42 mmHg
COc1ccccc1N1CCN(CCn2c(=O)c3cscc3n(C(=O)C(C)C)c2=O)CC1,Time,Rattus norvegicus [6],0.5 h
same,Delta SBP,Rattus norvegicus [7],-53 mmHg
O=c1[nH]c2cscc2c(=O)n1CCN1CCN(c2ccccc2Cl)CC1,Delta SBP,Rattus norvegicus [9],-51 mmHg
same,Time,Rattus norvegicus [10],0.5 h
CCCCCCCCn1c(=O)n(CCN2CCN(c3ccccc3OC)CC2)c(=O)c2cscc21,Time,Rattus norvegicus [3],2 h
same,Delta SBP,Rattus norvegicus [1],-54 mmHg
Cc1ccccc1N1CCN(CCn2c(=O)[nH]c3ccsc3c2=O)CC1,Delta SBP,Rattus norvegicus [9],-33 mmHg
same,Time,Rattus norvegicus [10],1 h
COc1ccccc1N1CCN(CCn2c(=O)[nH]c3sccc3c2=O)CC1,DR20,Canis familiaris,20 µg/kg
same,ED50,Rattus norvegicus [11],0.0154 mg/kg
same,ED50,Rattus norvegicus [12],1 mg/kg
same,Delta SBP,Rattus norvegicus [9],-50 mmHg
same,Time,Rattus norvegicus [10],0.5 h
COc1ccc(N2CCN(CCn3c(=O)[nH]c4cscc4c3=O)CC2)cc1,Delta SBP,Rattus norvegicus [1],-51 mmHg
same,Time,Rattus norvegicus [2],0.5 h
COc1ccccc1N1CCN(CCn2c(=O)c3ccsc3n(C)c2=O)CC1,Delta SBP,Rattus norvegicus [9],-28 mmHg
same,Time,Rattus norvegicus [10],0.5 h
O=c1[nH]c2ccsc2c(=O)n1CCN1CCN(c2ccccc2)CC1,Delta SBP,Rattus norvegicus [1],-48 mmHg
same,Time,Rattus norvegicus [2],0.5 h
O=c1[nH]c2cscc2c(=O)n1CCN1CCN(c2ccc(Cl)cc2)CC1,Delta SBP,Rattus norvegicus [1],-56 mmHg
same,Time,Rattus norvegicus [2],0.5 h
COc1ccc(N2CCN(CCn3c(=O)[nH]c4ccsc4c3=O)CC2)cc1,Delta SBP,Rattus norvegicus [1],-68 mmHg
same,Time,Rattus norvegicus [2],1 h
O=c1[nH]c2sccc2c(=O)n1CCN1CCN(c2ccccc2Cl)CC1,Delta SBP,Rattus norvegicus [1],-43 mmHg
same,Time,Rattus norvegicus [2],2 h
COc1ccccc1N1CCN(CCn2c(=O)c3sccc3n(C(C)=O)c2=O)CC1,Time,Rattus norvegicus [6],0.5 h
same,Delta SBP,Rattus norvegicus [7],-58 mmHg
COc1ccccc1N1CCN(CCn2c(=O)c3cscc3n(C(=O)C(C)(C)C)c2=O)CC1,Time,Rattus norvegicus [6],0.5 h
same,Delta SBP,Rattus norvegicus [7],-69 mmHg
COc1ccccc1N1CCN(CCn2c(=O)c3sccc3n(C)c2=O)CC1,Delta SBP,Rattus norvegicus [9],-56 mmHg
same,Time,Rattus norvegicus [10],0.5 h
O=c1[nH]c2cscc2c(=O)n1CCN1CCN(c2cccc(Cl)c2)CC1,Time,Rattus norvegicus [3],2 h
same,Delta SBP,Rattus norvegicus [1],-20 mmHg
O=c1[nH]c2sccc2c(=O)n1CCN1CCN(c2ccccc2)CC1,Delta SBP,Rattus norvegicus [1],-45 mmHg
same,Time,Rattus norvegicus [2],1 h
COc1ccccc1N1CCN(CCn2c(=O)c3cscc3n(C)c2=O)CC1,Delta SBP,Rattus norvegicus [9],-67 mmHg
same,Time,Rattus norvegicus [10],0.5 h
CCOC(=O)n1c(=O)n(CCN2CCN(c3ccccc3OC)CC2)c(=O)c2sccc21,Time,Rattus norvegicus [4],0.5 h
same,Delta SBP,Rattus norvegicus [5],-30 mmHg
